Experimental data reported in ChEMBL document CHEMBL1126160, “Synthesis and structure-activity relationships of 7-diazabicycloalkylquinolones, including danofloxacin, a new quinolone antibacterial agent for veterinary medicine” (J Med Chem, 1992).
In brackets after ≈: the same amount, converted by molar mass.

Columns and labels:
Assay type in all cases: functional
Escherichia coli [1] = experiment: Escherichia coli DNA cleavage endpoint value which is the minimum amount required (in micro g/mL) to induce detectable cleavage of supercoiled pBR322 substrate to linear form (gyrase); details: read-out: MIC
Method in brief: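 DNA gyrase A and B subunits were purified from E. coli overproducers. About 2 units of holoenzyme were incubated with pBR322 in Tris-HCl pH 7.5 containing MgCl2, spermidine, DTT, 0.2 mM ATP, BSA and tRNA. Drug was added as 2-fold serial dilutions, and reactions ran for 60 min at 25 °C. Reactions were stopped with SDS and proteinase K, then run on agarose and stained with ethidium. The endpoint was the lowest concentration giving detectable linear DNA.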

[2] = In vitro antibacterial activity against Aerobically grown Pasteurella haemolytica (59B018); details: Mannheimia haemolytica
Method in brief: (§1)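 Agar dilution MICs. Aerobic strains were tested on brain heart infusion agar and incubated aerobically at 37 °C for 18–20 h.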

Staphylococcus aureus = experiment: In vitro antibacterial activity against aerobically grown Staphylococcus aureus (54B004); method in brief: as §1
Phocaeicola vulgatus = experiment: In vitro antibacterial activity against anaerobically grown Bacteroides vulgatus (78D029)
Method in brief: (§2)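 Agar dilution MICs. Anaerobic strains were tested on tryptose agar with 5% bovine blood and incubated 48 h at 39 °C in an anaerobe chamber under N2/CO2/H2 (80:10:10).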

[3] = In vitro evaluation for antibacterial activity against anaerobically grown Treponema hyodysenteriae (94A007); details: Brachyspira hyodysenteriae
Trueperella pyogenes = experiment: In vitro antibacterial activity against anaerobically grown Actinomyces pyogenes (14D002); method in brief: as §2
[4] = tested on: Actinobacillus pleuropneumoniae; experiment: In vitro antibacterial activity against anaerobically grown Actinobacillus pleuropneumoniae ([…]); method in brief: as §2
Pasteurella multocida = experiment: In vitro antibacterial activity against aerobically grown Pasteurella multocida (59A006); method in brief: as §1
Salmonella enterica = experiment: In vitro antibacterial activity against aerobically grown Salmonella choleraesuis (58B015)
Escherichia coli [5] = experiment: In vitro antibacterial activity against aerobically grown Escherichia coli (51A538); method in brief: as §1
Clostridium perfringens = experiment: microbe, parasite or virus in culture
[6] = tested on: Bordetella bronchiseptica; experiment: In vitro antibacterial activity against aerobically grown Bordetella bronchiseptica (73A009); method in brief: as §1

Row | SMILES | minimum concentration inducing gyrase-mediated DNA cleavage (Escherichia coli [1]) [µg/mL] | MIC [2] [µg/mL] | MIC (Staphylococcus aureus) [µg/mL] | MIC (Phocaeicola vulgatus) [µg/mL] | MIC [3] [µg/mL] | MIC (Trueperella pyogenes) [µg/mL] | MIC [4] [µg/mL] | MIC (Pasteurella multocida) [µg/mL] | MIC (Salmonella enterica) [µg/mL] | MIC (Escherichia coli [5]) [µg/mL] | MIC (Clostridium perfringens) [µg/mL] | MIC [6] [µg/mL]
1 | O=C(O)c1cn(-c2ccc(F)cc2)c2c(F)c(N3C[C@@H]4C[C@H]3CN4)c(F)cc2c1=O | 0.78 | 0.1 (≈ 0.241 µM) | 0.78 (≈ 1.88 µM) | > 3.13 | 0.78 (≈ 1.88 µM) | > 3.13 | 0.1 (≈ 0.241 µM) | 0.1 (≈ 0.241 µM) | 0.2 (≈ 0.481 µM) | 0.1 (≈ 0.241 µM) | 0.2 (≈ 0.481 µM) | > 1.56
2 | CN1[C@@H]2CC[C@H]1CN(c1c(F)cc3c(=O)c(C(=O)O)cn(CCF)c3c1F)C2 | 0.39 | 0.78 (≈ 1.97 µM) | 1.56 (≈ 3.95 µM) | > 3.13 | > 3.13 | > 3.13 | 0.39 (≈ 0.986 µM) | 0.39 (≈ 0.986 µM) | 1.56 (≈ 3.95 µM) | 0.78 (≈ 1.97 µM) | 0.78 (≈ 1.97 µM) | 6.25 (≈ 15.8 µM)
3 | CCn1cc(C(=O)O)c(=O)c2cc(F)c(N3CC[C@H]4CCC(C3)N4C)c(F)c21 | 3.12 | 0.78 (≈ 1.99 µM) | 0.78 (≈ 1.99 µM) | > 3.13 | > 3.13 | > 3.13 | 0.78 (≈ 1.99 µM) | 0.2 (≈ 0.511 µM) | 1.56 (≈ 3.99 µM) | 0.39 (≈ 0.996 µM) | 3.13 (≈ 8 µM) | 1.56 (≈ 3.99 µM)
4 | CN1C2CC[C@@H]1CCN(c1cc3c(cc1F)c(=O)c(C(=O)O)cn3C)C2 | 6.25 | 6.25 (≈ 17.4 µM) | 1.56 (≈ 4.34 µM) | – | – | – | – | 6.25 (≈ 17.4 µM) | 6.25 (≈ 17.4 µM) | 6.25 (≈ 17.4 µM) | – | > 25
5 | CN1C[C@@H]2C[C@H]1CN2c1nc2c(cc1F)c(=O)c(C(=O)O)cn2-c1ccc(F)cc1 | 1.56 | 0.05 (≈ 0.121 µM) | 0.2 (≈ 0.485 µM) | 3.13 (≈ 7.59 µM) | 3.13 (≈ 7.59 µM) | > 3.13 | 0.1 (≈ 0.242 µM) | 0.02 (≈ 0.0485 µM) | 0.2 (≈ 0.485 µM) | 0.2 (≈ 0.485 µM) | 0.39 (≈ 0.946 µM) | > 1.56
6 | CN1[C@@H]2CC[C@H]1CN(c1cc3c(cc1F)c(=O)c(C(=O)O)cn3C)C2 | 3.12 | 0.2 (≈ 0.579 µM) | 0.2 (≈ 0.579 µM) | 12.5 (≈ 36.2 µM) | 0.78 (≈ 2.26 µM) | 3.13 (≈ 9.06 µM) | 0.78 (≈ 2.26 µM) | 0.78 (≈ 2.26 µM) | 3.13 (≈ 9.06 µM) | 3.13 (≈ 9.06 µM) | 1.56 (≈ 4.52 µM) | > 25
7 | CN1C[C@@H]2C[C@H]1CN2c1cc2c(cc1F)c(=O)c(C(=O)O)cn2-c1ccc(F)cc1F | 0.78 | 0.05 (≈ 0.116 µM) | 0.1 (≈ 0.233 µM) | 0.78 (≈ 1.82 µM) | > 3.13 | 0.78 (≈ 1.82 µM) | 0.005 (≈ 0.0116 µM) | 0.01 (≈ 0.0233 µM) | 0.2 (≈ 0.466 µM) | 0.1 (≈ 0.233 µM) | 0.2 (≈ 0.466 µM) | 1.56 (≈ 3.63 µM)
8 | O=C(O)c1cn(C2CC2)c2c(F)c(N3C[C@@H]4C[C@H]3CN4)c(F)cc2c1=O | 0.09 | 0.005 (≈ 0.0138 µM) | 0.39 (≈ 1.08 µM) | 1.56 (≈ 4.32 µM) | 1.56 (≈ 4.32 µM) | 0.39 (≈ 1.08 µM) | < 0.005 | 0.005 (≈ 0.0138 µM) | 0.01 (≈ 0.0277 µM) | 0.01 (≈ 0.0277 µM) | 0.05 (≈ 0.138 µM) | 0.39 (≈ 1.08 µM)
9 | O=C(O)c1cn(C2CC2)c2c(F)c(N3CCN4CCC3CC4)c(F)cc2c1=O | 0.39 | 0.01 (≈ 0.0257 µM) | 0.05 (≈ 0.128 µM) | 0.1 (≈ 0.257 µM) | 0.78 (≈ 2 µM) | 0.39 (≈ 1 µM) | 0.01 (≈ 0.0257 µM) | 0.002 (≈ 0.00514 µM) | 0.01 (≈ 0.0257 µM) | 0.01 (≈ 0.0257 µM) | 0.1 (≈ 0.257 µM) | 0.39 (≈ 1 µM)
10 | CCn1cc(C(=O)O)c(=O)c2cc(F)c(N3C[C@H]4CCC[C@@H](C3)N4C)cc21 | 3.12 | 0.1 (≈ 0.268 µM) | 0.1 (≈ 0.268 µM) | 1.56 (≈ 4.18 µM) | 6.25 (≈ 16.7 µM) | 6.25 (≈ 16.7 µM) | 0.2 (≈ 0.536 µM) | 0.78 (≈ 2.09 µM) | 1.56 (≈ 4.18 µM) | 1.56 (≈ 4.18 µM) | 0.39 (≈ 1.04 µM) | 6.25 (≈ 16.7 µM)
11 | CN1C[C@@H]2C[C@H]1CN2c1c(F)cc2c(=O)c(C(=O)O)cn(-c3ccc(F)cc3)c2c1F | 0.39 | 0.2 (≈ 0.466 µM) | 0.39 (≈ 0.908 µM) | 3.13 (≈ 7.29 µM) | 1.56 (≈ 3.63 µM) | > 3.13 | 0.05 (≈ 0.116 µM) | 0.02 (≈ 0.0466 µM) | 0.39 (≈ 0.908 µM) | 0.2 (≈ 0.466 µM) | 0.39 (≈ 0.908 µM) | > 1.56
